Residues, ends and D or L forms follow the SMILES beside them.

The target in one assay is T1, LGN TPR repeats (Mus musculus, UniProt Q8VDU0).
T1 sequence (Q8VDU0 22-357): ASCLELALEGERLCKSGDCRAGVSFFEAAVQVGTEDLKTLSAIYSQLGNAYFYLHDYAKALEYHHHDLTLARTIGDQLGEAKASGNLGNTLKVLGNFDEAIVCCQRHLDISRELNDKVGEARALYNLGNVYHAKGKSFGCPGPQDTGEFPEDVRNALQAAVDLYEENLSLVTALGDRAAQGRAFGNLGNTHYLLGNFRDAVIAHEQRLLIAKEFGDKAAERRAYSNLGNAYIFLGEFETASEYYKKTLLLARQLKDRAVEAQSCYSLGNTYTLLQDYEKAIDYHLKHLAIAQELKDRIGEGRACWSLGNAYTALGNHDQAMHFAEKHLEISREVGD
The following applies: fit of the LGN TPR0-7/NuMA fluorescence polarization binding curve; Fig. 2C. Summed up: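 Fluorescence polarization at 25 °C using a fluorimeter with an automated polarizer. A FITC-labeled human NuMA peptide (~1 μM) was titrated with mouse LGN TPR0-7 in 50 mM Tris pH 8.0, 100 mM NaCl, 1 mM DTT, 1 mM EDTA. The LGN fragment was expressed from a modified pET32a vector in E. coli BL21(DE3) at 16°C and purified by Ni2+-NTA then size-exclusion chromatography.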
On the technique in general: In fluorescence polarisation assays a small probe gives low polarisation when free and higher when bound to something large.

Assay [1] concerns the target NuMA_C (1898-1912) (human) (UniProt Q14980). In words: fluorescence polarisation.
Assay [2] concerns the target mInsc38 (aa 20-57) (mouse). In words: fluorescence polarisation.
For assay [3], the target named is NuMA_N (1885-1898) (human) (UniProt Q14980). Nature of the assay: fluorescence polarisation.
For a further assay, the target named is Mud peptide (Drosophila). Nature of the assay: fluorescence polarisation.
Assay [4] has as its target FITC-labeled NuMA peptide (aa 1886-1912) (human) (UniProt Q14980). Nature of the assay: fluorescence polarisation + ITC.
For assay [5], the target named is mInsc22 (aa 19-40), peptide of the fluorescence assays (mouse). Nature of the assay: fluorescence polarisation.

Turning to `CC[C@H](C)[C@H](NC(=O)[C@H](CCCNC(=N)N)NC(=O)[C@H](CC(N)=O)NC(=O)[C@H](Cc1c[nH]c2ccccc12)NC(=O)[C@H](CC(=O)O)NC(=O)[C@H](CC(=O)O)NC(=O)[C@H](CC(C)C)NC(=O)[C@H](CCC(N)=O)NC(=O)[C@H](CCC(=O)O)NC(=O)[C@@H]1CCCN1C(=O)[C@H](CCC(=O)O)NC(=O)[C@H](CC(=O)O)NC(=O)[C@H](CCC(N)=O)NC(=O)[C@H](CS)NC(=O)[C@@H](NC(=O)CNC(=O)[C@H](CCSC)NC(=O)[C@H](Cc1ccc(O)cc1)NC(=O)[C@H](Cc1ccccc1)NC(=O)[C@H](CO)NC(=O)[C@@H](N)CC(N)=O)[C@@H](C)O)C(=O)N[C@@H](C)C(=O)N[C@@H](CCC(=O)O)C(=O)N[C@@H](CC(C)C)C(=O)N[C@@H](CCC(N)=O)C(=O)N[C@@H](CCC(N)=O)C(=O)N[C@@H](CCCNC(=N)N)C(=O)O` [NuMA] (H-NSFYMGTCQDEPEQLDDWNRIAELQQR-OH; N-terminus and C-terminus assumed), the “Hill coefficient of LGN/NuMA binding curve” value at LGN TPR repeats is listed as around 2.0.

Regarding LGN(15-350) (domain or fragment), the Kd stood at 67100 nM in assay [1], 47 nM in assay [2], 31700 nM in assay [3] and 230 nM in the assay with Mud peptide (Drosophila).

Take LGN (aa 15-479) (domain or fragment): the Kd in assay [4] was 60 nM.

For the compound LGN (aa 27-350) (domain or fragment), in assay [4], the fold decrease in NuMA binding (against the longer LGN fragments) turned out to be 200 fold.

Turning to “LGN TPR4-7 (aa 191-350) (domain or fragment)”, the fold decrease in binding affinity (against LGN TPR0-7) in assay [5] turned out to be 10 fold.

By Kd is commonly meant the concentration at which binding is half-saturated.

The values are drawn from PMC3158460 (Molecular cell, 2011).
